Assay outcomes from PubChem BioAssay.
HTR2A ag = activates the mouse 5-HT2A serotonin receptor; P35363; actives 0.66% (n = 360,000); CHO-K1 mHTR2A beta-arrestin complementation, luminescence; percent of 30 µM serotonin response; AID 624169; activation, % at 7.6 µM;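 active = activation above a run cutoff, the mean activation of all tested compounds plus 3 SD, cut at about 14% in these data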
CXCR6 block = CXCR6 (human) receptor inhibition | actives 0.36% (n = 360,000) | CHO-K1 PathHunter CXCR6 beta-arrestin, luminescence | inhibition, % at 20 µM | O00574; in the data active = inhibition above about 34%, passing the limit was not always enough;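 also: antagonist mode with CXCL16 agonist at 10 nM final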
CCR6 antagonist = blocks CCL20-driven beta-arrestin recruitment at human CCR6. CHO-K1 CCR6 PathHunter beta-arrestin, luminescence, CCL20-stimulated. inhibition, % at 20 µM. actives 0.49% (n = 340,000). AID 493098;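 active = compounds whose inhibition of the agonist-driven luminescence signal at 20 µM reaches about 50%, limit read from the data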;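 also: cells stimulated with CCL20 at 14 nM final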
APJ ag = agonists of human APJ apelin receptor; P35414; CHO-K1 APJ PathHunter beta-arrestin, luminescence; 0% DMSO wells, 100% apelin; activation, % at 20 µM; actives 0.11% (n = 330,000);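 active = activation more than six SD over the plate average, tested at 20 µM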
Target sequence (P35414 whole entry, looked up): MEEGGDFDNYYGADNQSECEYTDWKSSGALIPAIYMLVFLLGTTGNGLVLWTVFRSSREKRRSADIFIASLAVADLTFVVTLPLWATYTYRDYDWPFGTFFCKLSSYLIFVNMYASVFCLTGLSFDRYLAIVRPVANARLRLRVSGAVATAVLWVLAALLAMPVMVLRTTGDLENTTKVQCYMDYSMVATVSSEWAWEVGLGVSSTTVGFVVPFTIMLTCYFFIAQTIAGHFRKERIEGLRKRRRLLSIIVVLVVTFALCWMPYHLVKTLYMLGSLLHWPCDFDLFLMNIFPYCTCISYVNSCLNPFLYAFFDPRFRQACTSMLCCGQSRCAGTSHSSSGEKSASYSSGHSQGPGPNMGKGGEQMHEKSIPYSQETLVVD
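Test system – PathHunter CHO-K1 APJ (AGTRL-1) beta-arrestin reporter cells · Input – 1000 cells/well · Compound – single test compound dose, 20 µM final, 1% DMSO · Times – compound stimulation 90 min at 25 °C, detection 60 min · Technique – beta-gal luminescence · Read-out basis – APJ–arrestin association signal · Control set – negative DMSO alone, positive Apelin-13 at 10 nM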
APJ antagonist = antagonists of human APJ apelin receptor; P35414; actives 0.32% (n = 330,000); CHO-K1 APJ beta-arrestin complementation, luminescence; AID 2521; inhibition, % at 20 µM;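 active = inhibition above about 40% at 20 µM, limit read from the data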;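 also: cells challenged with 10 nM apelin-13 agonist together with compound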
EBI2 block = EBI2 (human) antagonism. P32249. EBI2 beta-arrestin recruitment, luminescence, 7a,25-OHC stimulated. inhibition, % at 5 µM. actives 0.81% (n = 360,000); in the data active = inhibition above about 38%;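 also: enzyme fragment complementation signal reports receptor beta-arrestin coupling in cells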
OPRM1 ag = counter-screen for mouse HTR2A agonists: human mu opioid receptor agonists; shares compounds with HTR2A ag; U2OS OPRM1 beta-arrestin PathHunter, luminescence; DMSO 0%, DAMGO 9.3 µM 100%; activation, % at 9.3 µM; actives 5.3% (n = 2,300); AID 624380;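 active = mean activation above the mean of DMSO-only wells plus 3 SD, cut at about 0.5% in these data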
HTR2A ag conf = confirmation of mouse HTR2A serotonin receptor agonists | shares compounds with HTR2A ag | CHO-K1 PathHunter beta-arrestin recruitment, luminescence; DMSO 0%, 30 µM serotonin 100% | activation, % at 7.6 µM | actives 19% (n = 2,300);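 active = mean activation across triplicates above the hit threshold derived in the original primary screen, cut at about 15% in these data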
Each line names hits and unclear results; the compound was inactive in the other large screens (follow-up assays come after a bar, where shown). Only some compounds are listed: those with a hit (about 2.1% of all), similar ones and a draw of the others.

COc1ccc(/C(O)=C2/C(=O)C(=O)N(CCCN3CCOCC3)C2c2ccc(C(C)C)cc2)cc1 (stereo unspecified)	HTR2A ag 15 | OPRM1 ag inactive | HTR2A ag conf inactive
COc1ccc(-n2c(SCC(=O)Nc3cc(C)on3)nc3c(c2=O)SCC3)cc1OC	HTR2A ag 23 | OPRM1 ag inactive | HTR2A ag conf inactive
Cc1ccc(C(=O)OCC(=O)N2CCC(c3ccccc3)=N2)cc1	none
Nc1ccc(N2CCN(c3ccc(Cl)c(Cl)c3)CC2)cc1	HTR2A ag 35 | OPRM1 ag inactive | HTR2A ag conf inactive
CCn1ccnc1CN(C)C(=O)C1CCC(=O)N(Cc2cccc(C(F)(F)F)c2)C1 (stereo unspecified)	HTR2A ag 15 | OPRM1 ag inactive | HTR2A ag conf inactive
COc1ccnc(CSC(N)=Nc2ccccc2C(F)(F)F)c1	none
CCOC(=O)C1(CCCc2ccccc2)CCN(C2CCN(C(C)=O)CC2)CC1	none
Cc1ccc(OCCNC(=O)c2ccc(NC(=O)CC3SC(N4CCCC4)=NC3=O)cc2)cc1 (stereo unspecified)	none
O=[N+]([O-])c1ccccc1N=Nc1ccc(O)cc1O	none (no result: APJ ag, APJ antagonist)
CC(=O)c1sc2nc(-c3ccccc3)cc(C)c2c1N	none
CCOc1ccc(C(=O)NCC(=O)NNC(=O)C2COc3ccccc3O2)cc1OCC (stereo unspecified)	HTR2A ag 19 | OPRM1 ag inactive | HTR2A ag conf inactive
CCOc1ccccc1C(=O)NCC(=O)NNC(=O)c1cccs1	HTR2A ag 19.3 | OPRM1 ag inactive | HTR2A ag conf inactive
Cc1cccc2nc(COc3ccc4ccccc4c3Br)cn12	HTR2A ag 32.1 | OPRM1 ag inactive | HTR2A ag conf inactive
COc1ccc(-c2csc(C3=C(O)CN(Cc4ccc(Cl)cc4)C3=N)n2)cc1OC	HTR2A ag 53 | OPRM1 ag 1.7 | HTR2A ag conf 29
CC(=O)c1c(C)[nH]c(C(=O)Nc2ccccn2)c1C	HTR2A ag 15 | OPRM1 ag inactive | HTR2A ag conf inactive
O=C(Nc1ccccc1C(=O)N1CCCCCC1)c1cccc([N+](=O)[O-])c1	none
Cn1cnc([N+](=O)[O-])c1NC(C)(C)C	none
O=C(NCCc1cnn(-c2ccccc2)c1)c1cc(COc2c(F)cccc2F)on1	none
NC(=S)NN=C1C=CCCC1	HTR2A ag 19 (no result: APJ ag, APJ antagonist) | OPRM1 ag inactive | HTR2A ag conf inactive
CCN(CC)CCN(Cc1cc2cc3c(cc2[nH]c1=O)OCCO3)C(=S)NCC(C)C	HTR2A ag 22 | OPRM1 ag inactive | HTR2A ag conf inactive
Nc1ncnc2[nH]c(=S)[nH]c12	HTR2A ag 17 (no result: APJ ag, APJ antagonist) | OPRM1 ag inactive | HTR2A ag conf inactive
O=C(NC1CCSc2ccccc21)c1c(F)cccc1Cl (stereo unspecified)	none
Cc1ccc(OCC(=O)N(C)CC(=O)NCc2ccco2)c(Br)c1	none
CCOC(=O)/C=C(\C)N1N=C(c2ccccc2)CC1c1ccccc1 (stereo unspecified)	HTR2A ag 20.1 | OPRM1 ag inactive | HTR2A ag conf inactive
COc1cc(NC(=O)CCc2nnc3ccc(N4CCCC4)nn23)cc(OC)c1OC	none
Cc1c(Cl)cc(-n2cnnn2)cc1[N+](=O)[O-]	none
Clc1cccc(CN2CCSCC2)c1Cl	none
CCOC(=O)C1CCN(Cc2cnc(Oc3ccc(C(C)(C)C)cc3)s2)CC1	HTR2A ag 19 | OPRM1 ag inactive | HTR2A ag conf 39
COc1ccc(OC)c(S(=O)(=O)N(C)CC(=O)N2CCCCC2)c1	HTR2A ag 16 | OPRM1 ag inactive | HTR2A ag conf inactive
Cc1ccc(S(=O)(=O)N2[C@@H](c3ccc(Cl)cc3)C(C(=O)O)=CC[C@H]2c2cccc(C)c2)cc1	none
O=C(OC1CCCCC1=O)c1cc(S(=O)(=O)N2CCOCC2)ccc1F (stereo unspecified)	HTR2A ag 15 | OPRM1 ag 1.1 | HTR2A ag conf inactive
O=C1NC[C@@H](Cc2cccc3ccccc23)N(CC2(c3ccccc3)CC2)C1=O	HTR2A ag 16 | OPRM1 ag inactive | HTR2A ag conf inactive
CCN1CCC(NC(=O)Nc2cc(Cl)ccc2OC)CC1	none
Cc1cc(C(=O)Nc2c[nH]c(=O)[nH]c2=O)ccc1[N+](=O)[O-]	none
CCOc1ccc(C=NNc2ccc(S(=O)(=O)Nc3ccccc3C(=O)O)cc2[N+](=O)[O-])cc1	none (no result: CCR6 antagonist)
COc1ccccc1-c1noc(-c2ccccc2)n1	HTR2A ag 18 | OPRM1 ag inactive | HTR2A ag conf inactive
CCCCN(C(=O)C1=NN(c2ccccc2)C(=O)CC1)c1c(N)n(CCC)c(=O)[nH]c1=O	none
Cc1ccc(C(=O)NNC(=O)c2ccncc2)cc1S(=O)(=O)N1CCOCC1	none
Cc1ccc(C(C)C)c(OCC(=O)OCC(=O)NC2CC2)c1	HTR2A ag 26 | OPRM1 ag inactive | HTR2A ag conf inactive
COc1ccccc1N(C)S(=O)(=O)c1ccc(C(=O)Nc2nc(C)c(C(C)=O)s2)cc1	HTR2A ag 18 | OPRM1 ag inactive | HTR2A ag conf inactive
COc1ccccc1OCC(O)Cn1nc(C)cc1C (stereo unspecified)	none
COc1ccc(/C=N/Nc2c(Cl)cc(Cl)cc2Cl)cc1CN1CCOCC1	none
CC1(C)CC(=O)C(C(=O)c2ccccc2)C(=O)C1	HTR2A ag 19 | OPRM1 ag inactive | HTR2A ag conf inactive
Cc1cccc(OCC(=O)Nc2nnc(S(=O)(=O)N3CCC(C)CC3)s2)c1	HTR2A ag 17 | OPRM1 ag inactive | HTR2A ag conf inactive
Cc1nn(CC(C)C)c(Cl)c1C(=O)N(c1ccc(Cl)cc1F)S(C)(=O)=O	none
CCN1CCN(C(=S)Nc2cccc([N+](=O)[O-])c2)CC1	HTR2A ag 26 | OPRM1 ag inactive | HTR2A ag conf inactive
COc1ccc(C)cc1S(=O)(=O)N(CC(=O)NC1CCCC1)c1ccc(F)cc1	none
CCOc1ccccc1N(CC(=O)Nc1c(C)n(C)n(-c2ccccc2)c1=O)S(=O)(=O)c1ccccc1	none
Cc1c(C(=O)NCc2ccc(F)cc2)oc2ccc(S(=O)(=O)N3CCOCC3)cc12	none
